The text below walks through data of ChEMBL document CHEMBL4325877, “Synthesis of novel benzbromarone derivatives designed to avoid metabolic activation” (Bioorg Med Chem Lett, 2018).

The subject of series [1] is Hepatocyte. Put plainly: Cytotoxicity in hepatocytes isolated from CYP activator dexamethasone-treated C57BL/6J mouse at 5 uM after 18 hrs by LDH assay relative to control. It is filed as ADME, cell-based. In outline: (§1)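 Hepatocytes from mice pretreated with dexamethasone to induce CYP enzymes; compounds at 1 or 5 µM. Cytotoxicity read as LDH release after drug exposure (text gives 16 hr, legend 18 hr). Values are averages of duplicate experiments.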

The nature of series [2]: Toxicity in liver microsomes isolated from CYP activator dexamethasone-treated Sprague-Dawley rat assessed as induction of mitochondrial permeability transition by measuring mitochondrial swelling at 50 uM measured after 30 mins in presence of NADPH. To be noted: 0.5 h. Further details: species or system Microsome; call rule not given here. In outline: (§2)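 Compound (50 µM) incubated with dexamethasone-treated rat liver microsomes at 37 °C, with or without NADPH, for 30 min. Isolated mitochondrial fraction then added. Swelling followed as absorbance change at 540 nm over time, and area over the curve integrated as the MPT index. Mean ± SD, n = 3.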
On the technique in general: Liver microsomes are vesicles of endoplasmic reticulum, rich in cytochrome P450 enzymes.

A short description of series [3]: Toxicity in liver microsomes isolated from CYP activator dexamethasone-treated Sprague-Dawley rat assessed as induction of mitochondrial permeability transition by measuring mitochondrial swelling at 50 uM measured after 30 mins in absence of NADPH. Details: species or system Microsome. To be noted: 0.5 h. In a few lines: as §2
In series [4] the target is T1, Solute carrier family 22 member 12 (Homo sapiens, UniProt Q96S37).
T1 sequence (Q96S37 whole entry): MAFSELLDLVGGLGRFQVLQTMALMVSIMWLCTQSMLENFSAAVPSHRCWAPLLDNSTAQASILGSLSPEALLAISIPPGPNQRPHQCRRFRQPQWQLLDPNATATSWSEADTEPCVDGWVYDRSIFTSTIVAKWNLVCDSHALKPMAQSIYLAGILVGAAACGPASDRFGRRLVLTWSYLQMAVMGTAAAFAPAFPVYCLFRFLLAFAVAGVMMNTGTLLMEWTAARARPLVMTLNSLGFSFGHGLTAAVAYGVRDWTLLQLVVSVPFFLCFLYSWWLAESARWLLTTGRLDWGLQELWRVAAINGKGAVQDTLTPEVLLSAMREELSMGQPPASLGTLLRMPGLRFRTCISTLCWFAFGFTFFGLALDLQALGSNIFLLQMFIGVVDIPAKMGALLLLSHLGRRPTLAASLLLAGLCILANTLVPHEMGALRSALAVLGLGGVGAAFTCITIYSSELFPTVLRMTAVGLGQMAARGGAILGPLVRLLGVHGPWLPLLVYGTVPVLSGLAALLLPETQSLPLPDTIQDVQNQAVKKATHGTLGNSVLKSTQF
Description: Inhibition of human URAT1 expressed in HEK293 cells assessed as inhibition of [14C]-urate uptake at 10 uM after 2 mins by beta-scintillation counting analysis. In kind it is cell-based. To be noted: hek293, 2 min. In outline:
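HEK cells overexpressing hURAT1; uric acid uptake measured in presence of compound at 10 µM. Uptake expressed as percent of vehicle control (0.5% DMSO, no inhibitor). Mean ± SD, n = 4.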

Series [5] relates to Hepatocyte. Put plainly: Cytotoxicity in hepatocytes isolated from CYP activator dexamethasone-treated C57BL/6J mouse at 1 uM after 18 hrs by LDH assay relative to control. It is filed as ADME, cell-based. In a few lines:
as §1

Another series deals with T2, URAT1 (SLC22A12) (Homo sapiens, UniProt Q96S37).
T2 sequence (Q96S37 whole entry): T1 sequence (Q96S37 whole entry)
Put plainly: Inhibition of human URAT1 expressed in HEK293 cells assessed as [14C]-urate uptake at 10 uM after 2 mins by beta-scintillation counting analysis relative to control. Further details: scale not given: the % may be the effect or the level left. It is filed as cell-based. To be noted: HEK293 cells expressing human URAT1, probe [14C]-urate, read-out: Activity.

In series [6] the test system is Hepatocyte. Put plainly: Cytotoxicity in hepatocytes isolated from CYP activator dexamethasone-treated C57BL/6J mouse after 18 hrs by LDH assay relative to control. It is filed as ADME, cell-based. In outline:
as §1

For `CCc1oc2ccccc2c1C(=O)c1cc(O)cc(Br)c1`, the Activity is given as below 16% in the series on Hepatocyte [1], “Non-Toxic” in series [2] and “Non-Toxic” in series [3]. In addition, the “inhibition (INH)” value in series [4] is given as “Active”.

Take `CCc1oc2ccccc2c1C(=O)c1cc(O)c(Br)cc1Br`: the Activity in the series with Hepatocyte [1] is below 16%; in series [2], “Non-Toxic”; in series [3] it was “Non-Toxic”. In addition, in series [4], the “inhibition (INH)” value was “Active”.

Turning to `CCc1oc2ccccc2c1C(=O)c1cccc(O)c1Br`, the Activity is listed as below 16% in the series with Hepatocyte [1], “Non-Toxic” in series [2] and “Non-Toxic” in series [3]. The “inhibition (INH)” value in series [4] was “Active”.

With `CCc1oc2ccccc2c1C(=O)c1ccc(Br)c(O)c1Br`, the Activity in the series on Hepatocyte [1] is listed as below 16%; in series [2], “Non-Toxic”; in series [3], “Non-Toxic”. Besides, in series [4], the “inhibition (INH)” value is reported as “Active”.

As for `CCc1oc2ccccc2c1C(=O)c1cc(O)ccc1Br`, the Activity in the series with Hepatocyte [1] is below 16%; in series [2], “Non-Toxic”; in series [3] it was “Non-Toxic”. For the same molecule, the “inhibition (INH)” value in series [4] is reported as “Active”.

As for `CCc1oc2ccccc2c1C(=O)c1ccc(Br)c(O)c1`, the Activity with Hepatocyte [1] was below 16%; in series [2], “Non-Toxic”; in series [3] it was “Non-Toxic”. For the same molecule, the “inhibition (INH)” value in series [4] was “Active”.

`CCc1oc2ccccc2c1C(=O)c1cc(Br)c(O)c(Br)c1` [BENZBROMARONE]: the Activity with Hepatocyte [5] is reported as 27%; in the series on Hepatocyte [1] it was 52%; in series [2], “Toxic”; in series [3] it was “Non-Toxic”; in the series with Hepatocyte [6] it was “Dose-dependent effect”. Besides, the activity at 2 min, 10 µM on URAT1 (SLC22A12) was below 10%.
